One assay addresses Carbonic anhydrase 9 (Homo sapiens, UniProt Q16790). Briefly: Inhibition of human recombinant carbonic anhydrase 9 pre-incubated for 15 mins by stopped-flow CO2 hydration assay. The gist of the method:
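Recombinant human enzyme, produced in-house. CO2 1.7–17 mM. Initial rates taken over 10-100 s from at least six traces, with the uncatalysed rate subtracted. Inhibitor diluted in water from 0.1 mM stock down to 0.01 nM, preincubated with enzyme at room temperature. Three determinations.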

The next assay concerns the target Carbonic anhydrase 2 (Homo sapiens, UniProt P00918). Put plainly: Inhibition of human recombinant carbonic anhydrase 2 pre-incubated for 15 mins by stopped-flow CO2 hydration assay.

Ten molecules from ChEMBL document CHEMBL3352068 (Bioorg Med Chem, 2014) can be followed below.

SMILES strings stand for the structures.

As a reminder, the Ki is the dissociation constant of the complex between target and ligand, obtained from inhibition or displacement. For `COc1ccc2cc(/C=C/C(=O)C[C@@H]3O[C@H](CO)[C@H](O)[C@H](O)[C@H]3O)ccc2c1`, the Ki was 485 nM on Carbonic anhydrase 9 and over 50000 nM on Carbonic anhydrase 2.

Turning to `COc1cccc(/C=C/C(=O)C[C@@H]2O[C@H](COC(C)=O)[C@@H](OC(C)=O)[C@H](OC(C)=O)[C@H]2OC(C)=O)c1`, the Ki on Carbonic anhydrase 9 amounted to 779 nM.

For the molecule `COc1ccc(/C=C/C(=O)C[C@@H]2O[C@H](COC(C)=O)[C@H](OC(C)=O)[C@H](OC(C)=O)[C@H]2OC(C)=O)cc1OC`, the Ki on Carbonic anhydrase 9 came to 773 nM.

On to `COc1ccc(/C=C/C(=O)C[C@@H]2O[C@H](COC(C)=O)[C@@H](OC(C)=O)[C@H](OC(C)=O)[C@H]2OC(C)=O)cc1OC`, for which the Ki at Carbonic anhydrase 9 was 753 nM.

Regarding `COc1ccc2cc(/C=C/C(=O)C[C@@H]3O[C@H](CO)[C@@H](O)[C@H](O)[C@H]3O)ccc2c1`, the Ki was 462 nM on Carbonic anhydrase 9 and over 50000 nM at Carbonic anhydrase 2.

For `COc1cccc(/C=C/C(=O)C[C@@H]2O[C@H](CO)[C@@H](O)[C@H](O)[C@H]2O)c1`, the Ki on Carbonic anhydrase 9 is 615 nM; at Carbonic anhydrase 2, over 50000 nM.

On to `COc1cccc(/C=C/C(=O)C[C@@H]2O[C@H](CO)[C@H](O)[C@H](O)[C@H]2O)c1`, for which the values for the inhibition constant Ki at Carbonic anhydrase 9 and at Carbonic anhydrase 2 were 3860 nM and over 50000 nM, respectively.

In the case of `COc1cccc(/C=C/C(=O)C[C@@H]2O[C@H](COC(C)=O)[C@H](OC(C)=O)[C@H](OC(C)=O)[C@H]2OC(C)=O)c1`, the Ki on Carbonic anhydrase 9 amounted to 93 nM.

Turning to `COc1ccc(/C=C/C(=O)C[C@@H]2O[C@H](CO)[C@H](O)[C@H](O)[C@H]2O)cc1OC`, the Ki on Carbonic anhydrase 9 is 936 nM.

For the molecule `COc1ccc(/C=C/C(=O)C[C@@H]2O[C@H](CO)[C@@H](O)[C@H](O)[C@H]2O)cc1OC`, the Ki on Carbonic anhydrase 9 worked out at 840 nM.
